The values below come from ChEMBL document CHEMBL3044910, “Antifeedant activity of some pentacyclic triterpene acids and their fatty acid ester analogues” (2003).

Holding throughout (assay type): functional
What all share (set-up): scale not given: the % may be the effect or the level left

Assay [1] concerns Spodoptera litura. The experiment in a line: Antifeedant activity against fourth-instar larval stage of Spodoptera litura reared on castor leaves assessed as decrease in food consumption at 150 ug/cm2 after 48 hr by no-choice leaf disk assay relative to untreated control. The method, boiled down: (§1)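 Larvae reared on fresh castor leaves at 27 ± 1 °C, 65 ± 5% RH, 14:10 light:dark; freshly molted fourth instars used. Treated leaf disks placed with larvae in Petri dishes; leaf area consumed in treated and control disks measured by planimeter. Percent protection corrected for control by Singh and Panth formula; mean with standard deviation reported.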

Assay [2] has as its system Spodoptera litura. Briefly: Antifeedant activity against fourth-instar larval stage of Spodoptera litura reared on castor leaves assessed as decrease in food consumption at 50 ug/cm2 after 48 hr by no-choice leaf disk assay relative to untreated control. The method, boiled down: as §1
Assay [3] concerns Spodoptera litura. Briefly: Antifeedant activity against fourth-instar larval stage of Spodoptera litura reared on castor leaves assessed as decrease in food consumption at 100 ug/cm2 after 48 hr by no-choice leaf disk assay relative to untreated control. The method, boiled down: as §1
In assay [4] the test system is Spodoptera litura. Briefly: Antifeedant activity against fourth-instar larval stage of Spodoptera litura reared on castor leaves assessed as decrease in food consumption at 50 to 150 ug/cm2 measured after 48 hr by no-choice leaf disk assay relative to untreated control. In a few lines:
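Larvae reared on fresh castor leaves at 27 ± 1 °C, 65 ± 5% relative humidity, 14:10 light:dark; freshly molted fourth-instar larvae used. No-choice leaf disk test in Petri dish at 150, 100 and 50 µg/cm2. Leaf area consumed measured by planimeter at 6, 12, 24 and 48 h in treated and control disks. Percent protection corrected for control protection; mean with standard deviation.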

Calls of active or inactive are those of the source. The calls are words filed in the database; no cut-off is given here. Some results are limits rather than exact numbers.

For `CCCCCCCCCCCCCCCC(=O)O[C@H]1CC[C@]2(C)[C@H]3CC=C4[C@@H]5[C@@H](C)[C@H](C)CC[C@]5(C(=O)O)CC[C@@]4(C)[C@]3(C)CC[C@H]2C1(C)C`, the Activity in assay [1] is over 50%; in assay [2], over 50%; in assay [3], 40%.
Consider `CCCCCCCCCCCCCCCCCC(=O)O[C@H]1CC[C@]2(C)[C@H]3CC=C4[C@@H]5CC(C)(C)CC[C@]5(C(=O)O)CC[C@@]4(C)[C@]3(C)CC[C@H]2C1(C)C`, for which the result in assay [1] and in assay [3] was Active.
In the case of `C/C=C(\C)C(=O)O[C@H]1C[C@@H](OC(C)=O)[C@@]2(C(=O)OC)CO[C@H]3[C@@H](O)[C@@](C)([C@]45O[C@@]4(C)[C@H]4C[C@@H]5O[C@@H]5OC=C[C@@]54O)[C@H]4[C@]1(CO[C@]4(O)C(=O)OC)[C@@H]32` [AZADIRACTIN], the Activity in assay [4] is reported as 81%; in assay [1], over 50%; in assay [3], 40%.
As for `CCCCCCCCCCCCCCCC(=O)O[C@H]1CC[C@]2(C)[C@H]3CC=C4[C@@H]5CC(C)(C)CC[C@]5(C(=O)O)CC[C@@]4(C)[C@]3(C)CC[C@H]2C1(C)C` [OLEAN-12-ENE-28-CARBOXY-3BETA-HEXADECANOATE], the Activity in assay [1] is recorded as over 50%; in assay [2] it was 71%; in assay [3], 40%.
Regarding `CC1(C)CC[C@]2(C(=O)O)CC[C@]3(C)C(=CC[C@@H]4[C@@]5(C)CC[C@H](O)C(C)(C)[C@@H]5CC[C@]43C)[C@@H]2C1` [OLEANOLIC_ACID], in assay [1], the result was Active. Also, in assay [3], the Activity came out at 40%.
As for `CCCCCCCCCCCC(=O)O[C@H]1CC[C@]2(C)[C@H]3CC=C4[C@@H]5[C@@H](C)[C@H](C)CC[C@]5(C(=O)O)CC[C@@]4(C)[C@]3(C)CC[C@H]2C1(C)C` [URS-12-ENE-28-CARBOXY-3BETA-DODECANOATE], the Activity is recorded as over 50% in assay [1] and 40% in assay [3].
Turning to `CCCCCCCCCCCCCCCCCC(=O)O[C@H]1CC[C@]2(C)[C@H]3CC=C4[C@@H]5[C@@H](C)[C@H](C)CC[C@]5(C(=O)O)CC[C@@]4(C)[C@]3(C)CC[C@H]2C1(C)C` [URS-12-ENE-28-CARBOXY-3BETA-OCTADECANOATE], the Activity is on record as over 50% in assay [1], 74% in assay [2] and 40% in assay [3].
In the case of `CCCCCCCCCCCCCC(=O)O[C@H]1CC[C@]2(C)[C@H]3CC=C4[C@@H]5[C@@H](C)[C@H](C)CC[C@]5(C(=O)O)CC[C@@]4(C)[C@]3(C)CC[C@H]2C1(C)C` [URS-12-ENE-28-CARBOXY-3BETA-TETRADECANOATE], the Activity in assay [1] is recorded as over 50%; in assay [2] it was over 50%; in assay [3] it was 40%.
In the case of `C[C@H]1[C@H](C)CC[C@]2(C(=O)O)CC[C@]3(C)C(=CC[C@@H]4[C@@]5(C)CC[C@H](O)C(C)(C)[C@@H]5CC[C@]43C)[C@H]12` [URSOLIC ACID], the Activity is over 50% in assay [1] and 40% in assay [3].
